Columns and labels:
[1] = target: Ribosomal protein S6 kinase alpha-5 (Homo sapiens) (UniProt O75582); assay: Inhibition of MSK-1 kinase at 100 nM; set-up: scale not given: the % may be the effect or the level left
In short: (§1)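 Panel profiling of isolated kinases with inhibitor at 100 nM and 500 nM. […] Remaining kinase activity is expressed as % of control and is the mean of duplicate assays.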

[2] = target: Serine/threonine-protein kinase N2 (Homo sapiens) (UniProt Q16513); assay: Inhibition of PRK2 at 500 nM; set-up: scale not given: the % may be the effect or the level left; in short: as §1
Chain of Serine/threonine-protein kinase N2 (Homo sapiens) (Q16513 whole entry, looked up): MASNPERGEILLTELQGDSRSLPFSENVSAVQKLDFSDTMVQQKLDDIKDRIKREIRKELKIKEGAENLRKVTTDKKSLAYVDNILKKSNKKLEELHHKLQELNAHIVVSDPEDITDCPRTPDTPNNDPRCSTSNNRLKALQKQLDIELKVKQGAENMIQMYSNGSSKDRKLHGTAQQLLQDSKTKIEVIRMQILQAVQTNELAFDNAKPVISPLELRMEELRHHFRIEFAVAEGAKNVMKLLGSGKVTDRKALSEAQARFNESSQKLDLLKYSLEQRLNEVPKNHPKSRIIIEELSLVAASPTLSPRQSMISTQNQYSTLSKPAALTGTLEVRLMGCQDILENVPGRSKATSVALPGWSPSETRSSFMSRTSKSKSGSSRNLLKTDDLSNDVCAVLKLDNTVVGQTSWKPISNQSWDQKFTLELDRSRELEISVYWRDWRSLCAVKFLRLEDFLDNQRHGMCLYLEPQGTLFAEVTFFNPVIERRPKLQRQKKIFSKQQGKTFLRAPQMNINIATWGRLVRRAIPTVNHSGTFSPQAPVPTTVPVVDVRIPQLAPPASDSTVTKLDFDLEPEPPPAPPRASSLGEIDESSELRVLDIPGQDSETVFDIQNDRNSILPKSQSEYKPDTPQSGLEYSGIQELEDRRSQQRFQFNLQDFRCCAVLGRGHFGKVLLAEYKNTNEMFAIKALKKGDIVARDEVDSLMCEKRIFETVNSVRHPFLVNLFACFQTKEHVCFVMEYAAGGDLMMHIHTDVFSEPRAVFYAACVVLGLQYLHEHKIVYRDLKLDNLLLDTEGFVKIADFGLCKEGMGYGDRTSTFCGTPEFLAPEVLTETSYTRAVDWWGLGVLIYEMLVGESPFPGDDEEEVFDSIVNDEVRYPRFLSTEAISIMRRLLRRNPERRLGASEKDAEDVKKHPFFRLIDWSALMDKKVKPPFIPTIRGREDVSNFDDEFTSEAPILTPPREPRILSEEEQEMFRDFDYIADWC

Chain of Ribosomal protein S6 kinase alpha-5 (Homo sapiens) (O75582 whole entry, looked up): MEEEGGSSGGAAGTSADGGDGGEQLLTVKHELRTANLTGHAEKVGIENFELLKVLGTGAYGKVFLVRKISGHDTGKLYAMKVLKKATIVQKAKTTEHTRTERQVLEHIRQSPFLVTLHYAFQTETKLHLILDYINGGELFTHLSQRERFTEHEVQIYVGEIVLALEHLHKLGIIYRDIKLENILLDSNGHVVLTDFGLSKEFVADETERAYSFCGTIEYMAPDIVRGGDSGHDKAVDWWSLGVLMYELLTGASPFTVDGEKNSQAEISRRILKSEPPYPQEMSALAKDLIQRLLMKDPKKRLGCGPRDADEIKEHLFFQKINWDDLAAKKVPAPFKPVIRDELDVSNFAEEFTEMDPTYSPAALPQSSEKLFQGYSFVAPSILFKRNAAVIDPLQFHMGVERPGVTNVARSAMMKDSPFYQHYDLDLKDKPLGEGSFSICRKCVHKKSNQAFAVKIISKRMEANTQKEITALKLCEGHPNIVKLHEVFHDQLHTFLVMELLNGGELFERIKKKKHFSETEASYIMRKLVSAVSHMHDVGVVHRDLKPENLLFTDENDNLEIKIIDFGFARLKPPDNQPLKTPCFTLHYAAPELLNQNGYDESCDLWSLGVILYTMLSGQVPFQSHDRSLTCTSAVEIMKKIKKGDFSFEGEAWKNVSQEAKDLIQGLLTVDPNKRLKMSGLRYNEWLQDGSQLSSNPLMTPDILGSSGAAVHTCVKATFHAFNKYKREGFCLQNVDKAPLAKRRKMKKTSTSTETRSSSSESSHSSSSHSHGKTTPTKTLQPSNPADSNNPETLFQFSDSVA

Control [1]: 92%
Control [2]: 88%
SMILES: Cn1ccc2ccc3c4[nH]c5c(CCCN[C@H]6CC[C@H](O)CC6)cccc5c4c4c(c3c21)C(=O)NC4=O

Reference: ChEMBL document CHEMBL1136094, “Novel, potent and selective cyclin D1/CDK4 inhibitors: indolo[6,7-a]pyrrolo[3,4-c]carbazoles” (Bioorg Med Chem Lett, 2003)
